Assay outcomes: PubChem BioAssay, The Scripps Research Institute Molecular Screening Center
proCasp3 act = activators of human procaspase-3 D3A mutant, primary screen, biochemical, absorbance, PC-3 D3A mutant, single concentration; Caspase-3 (Homo sapiens), P42574; recombinant procaspase-3 D3A, Ac-DEVD-pNA absorbance 405 nm; hit rate 0.11% among 330,000; activation, % at 8.5 µM;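 active = activation above the mean of all tested compounds plus 3 SD, cut at about 21% in these data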;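 note: 0% = DMSO alone and 100% = DMSO wells spiked with extra 5 µM PC-3 D3A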
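material = Procaspase-3 D3A mutant | probe or stimulus = Ac-DEVD-pNA | compound = single dose, 8.5 µM nominal compound, 0.8% DMSO | timing = 1 h preincubation, 2 h reaction | measured by = 405 nm absorbance of p-nitroaniline, reads at 0 and 120 min | benchmarks = DMSO-only low control, 5 µM PC-3 D3A high control | repeats = singlicate, each compound tested once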
LYPLA2 inh = LYPLA2 inhibitors, primary screen, counter-screen for PME1 inhibitor project, biochemical, fluorescence polarization, FP-Rh probe ABPP | hit rate 0.38% among 320,000 | recombinant LYPLA2 | inhibition, % at 5.9 µM | Acyl-protein thioesterase 2 (Homo sapiens), O95372 | AID 2177, 2009;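 active = inhibition above the screen-wide mean plus 3 SD, limit set per campaign, cut at about 26% in these data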;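 note: 0% = LYPLA2 with DMSO and 100% = wells lacking LYPLA2 enzyme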
proCasp7 act = procaspase-7 activators, primary screen, counter-screen for procaspase-3 activator project, biochemical, absorbance, HTS, human. Caspase-7 (Homo sapiens), P55210. recombinant procaspase-7, Ac-DEVD-pNA absorbance 405 nm; D23A/D198A/D206A triple mutant, cannot self-cleave; scale: DMSO 0, 5 µM enzyme 100. activation, % at 8.5 µM. hit rate 0.093% among 330,000;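 active = percent activation above the screen-wide mean plus 3 SD, cut at about 25% in these data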
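Assay system: Uncleavable procaspase-7 mutant enzyme; Input: 2 µM procaspase-7 mutant as dispensed; Also added: DEVD-pNA substrate; Medium: Zinc-free HEPES pH 7.4 with 300 mM NaCl, 0.01% Triton X-100; Timing: 1 h compound preincubation, 2 h substrate cleavage, 25 °C; Measured by: Epi-absorbance of released pNA at 405 nm, two timepoints.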
PREPL inhibitor = PREPL enzyme inhibitors, primary screen, biochemical, fluorescence polarization | Prolyl endopeptidase-like (Homo sapiens), Q4J6C6 | recombinant PREPL, fluorescence polarization activity-based probe | inhibition, % at 5.96 µM | hit rate 0.68% among 320,000; in the data active = inhibition above about 43%;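 note: 0% = enzyme with DMSO and 100% = wells lacking enzyme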
Target sequence (Q4J6C6 whole entry, looked up): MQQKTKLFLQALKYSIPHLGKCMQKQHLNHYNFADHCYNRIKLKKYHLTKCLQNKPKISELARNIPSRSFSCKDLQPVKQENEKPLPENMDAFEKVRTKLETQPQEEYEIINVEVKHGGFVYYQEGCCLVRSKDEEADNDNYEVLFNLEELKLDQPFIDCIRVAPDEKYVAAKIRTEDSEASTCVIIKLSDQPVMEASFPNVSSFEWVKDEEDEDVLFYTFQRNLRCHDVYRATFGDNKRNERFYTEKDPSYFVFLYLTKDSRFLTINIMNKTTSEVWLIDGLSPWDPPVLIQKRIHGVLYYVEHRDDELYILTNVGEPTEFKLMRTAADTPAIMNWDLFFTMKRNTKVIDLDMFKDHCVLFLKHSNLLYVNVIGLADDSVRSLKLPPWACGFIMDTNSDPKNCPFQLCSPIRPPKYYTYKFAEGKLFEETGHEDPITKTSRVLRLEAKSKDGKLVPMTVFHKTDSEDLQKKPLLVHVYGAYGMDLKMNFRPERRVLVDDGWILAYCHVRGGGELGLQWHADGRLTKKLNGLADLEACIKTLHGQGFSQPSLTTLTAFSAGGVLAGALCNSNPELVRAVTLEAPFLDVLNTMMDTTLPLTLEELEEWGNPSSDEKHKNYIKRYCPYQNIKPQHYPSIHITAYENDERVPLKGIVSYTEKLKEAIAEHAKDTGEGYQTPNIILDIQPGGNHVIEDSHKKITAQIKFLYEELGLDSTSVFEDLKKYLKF
LYPLA1 counter = LYPLA1 inhibitors, primary screen, counter-screen for PME1 inhibitor project, biochemical, fluorescence polarization, FP-Rh probe ABPP; hit rate 0.16% among 320,000; Acyl-protein thioesterase 1 (Homo sapiens), O75608; recombinant LYPLA1; inhibition, % at 5.9 µM;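 active = inhibition above the mean of all tested compounds plus 3 SD, set per campaign, cut at about 14% in these data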;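 note: inhibitors block serine hydrolase probe labeling of LYPLA1 so polarization falls; 0% = enzyme with DMSO and 100% = wells lacking LYPLA1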
LYPLA2 conf = LYPLA2 inhibitors, retest, confirmation, counter-screen for PME1 inhibitor project, biochemical, fluorescence polarization, FP-Rh probe ABPP; shares compounds with LYPLA2 inh; recombinant LYPLA2; inhibition, % at 5.9 µM; hit rate 72% among 1,100;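 active = mean inhibition across replicates above the hit cutoff set in the primary screen, cut at about 26% in these data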;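 note: blocked labeling of the enzyme by serine hydrolase FP-Rh probe lowers polarization; 0% = enzyme with DMSO and 100% = wells lacking LYPLA2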
LYPLA2 gel ABPP = LYPLA2 inhibitors in proteome, late-stage follow-up, gel-based competitive ABPP, fluorescence, assay provider; shares compounds with LYPLA2 inh; AID 652029, 2013; hit rate 30% among 150; inhibition, % at 20 µM; rhLYPLA2 in mouse brain proteome, gel ABPP FP-Rh;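 active = inhibition of LYPLA2 enzyme probe labeling above about 50%, limit read from the data; inactive = inhibition below that limit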;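 note: loss of FP-Rh probe labeling of the LYPLA2 gel band measured as band density; 0% = DMSO only control band and 100% = blank gel background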
* = called active by the depositor; x = no result shown. An excerpt weighted towards active compounds, which were near 1.1% of everything screened.

SMILES | proCasp3 act | LYPLA2 inh | proCasp7 act | PREPL inhibitor | LYPLA1 counter | LYPLA2 conf | others
COc1ccc(C(=O)Nc2ccc(N3CCN(C(=O)c4cccs4)CC3)cc2)cc1Br | 1.2 | 29.5* | 3.5 | 30.5 | 4.2 | 27.3*
COC(=O)Cc1ccc(NC(=O)c2ccc3c(c2)C(=O)N(Cc2ccco2)C3=O)cc1 | -0.5 | 5.0 | 4.9 | 4.2 | 1.9 | x
CC(C)c1ccc(NC(=O)NCc2ccccn2)cc1 | -1.5 | 27.9* | 0.9 | 3.6 | 4.0 | -1.9
O=C(Nc1cc(S(=O)(=O)N2CCCCC2)ccc1N1CCOCC1)c1cc(=O)[nH]c2ccccc12 | 6.9 | 31.6* | 2.3 | -0.4 | -1.8 | 26.6*
COc1ccc(C(=O)C(C)OC(=O)CN2C(=O)c3ccccc3C2=O)cc1 (stereo not drawn) | 3.5 | x | 8.4 | 13.4 | x | x
O=C(NCCNc1ccc([N+](=O)[O-])cc1C(F)(F)F)c1ccccc1F | -8.9 | 27.1* | -6.4 | 3.4 | -7.0 | 25.6
COc1ccc(-c2cc(C(=O)Nc3c(C)nn(Cc4ccccc4Cl)c3C)no2)cc1OC | 8.6 | 4.3 | 1.7 | -17.9 | -1.0 | x
COc1cccc(-c2c(C(=O)N/N=C(\C)c3ccc(Cl)s3)nnn2-c2nonc2N)c1 | 0.1 | -9.5 | 0.4 | -21.9 | -5.5 | x
CC(CN1C(C)CCCC1C)OC(=O)c1ccccc1Br (stereo not drawn) | 2.9 | -1.8 | 10.7 | 1.5 | 0.7 | x
O=C(NC(=S)Nc1ccc(Cl)c(C(=O)O)c1)c1cccc(COc2ccccc2)c1 | -6.3 | 37.0* | -19.0 | 8.4 | 6.6 | 38.0*
C#CCn1c(=NC(=O)CN2C(=O)CCC2=O)sc2cc(S(N)(=O)=O)ccc21 | 8.5 | 32.5* | 8.8 | 0.1 | -3.0 | 47.0*
CO/N=C/c1ccc(N2CCN(C(=O)c3ccc(Cl)cc3Cl)CC2)c([N+](=O)[O-])c1 | -1.5 | 48.1* | 2.7 | 3.4 | 1.9 | 50.1*
O=C(OCC(=O)N1CCN(Cc2ccccc2)CC1)c1cc(Cl)ccc1[N+](=O)[O-] | -0.6 | 39.2* | 10.2 | 17.6 | 9.4 | 39.8*
O=C(O)c1ccc(S(=O)(=O)/N=C2\C=C(Nc3ccccc3F)C(=O)c3ccccc32)cc1 | -3.4 | 26.4* | -7.3 | 31.4 | 7.3 | 74.7*
CCOC(=O)c1ccc(NC(=O)c2ccc3c(c2)C(=O)N(Cc2cccnc2)C3=O)cc1 | -4.7 | 40.5* | -11.0 | 12.4 | 3.4 | 47.2*
COC(=O)CNC(=O)c1sc2ncn(CC(=O)Nc3ccc(C)c(Cl)c3)c(=O)c2c1C | 1.0 | 39.5* | 6.5 | -12.1 | -9.4 | 46.1*
O=C(NCC(=O)N1CCN(C/C=C/c2ccccc2)CC1)c1ccc(OC(F)F)cc1 | -5.3 | 34.7* | 3.9 | 23.3 | 1.0 | 31.9*
CC(C)(C)n1cnc(C(N)=O)c1N | -6.7 | -2.9 | -15.5 | 3.5 | 1.1 | x
Cc1ccc2oc(=O)n(CC(=O)N3CCOCC3)c2c1 | 4.8 | -0.4 | 16.8 | 3.9 | -4.3 | x
CCOC(=O)N/N=C/c1cc(OC)c(O)c(OC)c1 | -3.3 | -2.5 | 9.7 | 4.1 | -4.1 | x
COc1ccc(CCNc2oc(-c3ccc(OC)c(OC)c3)nc2P(=O)(OC)OC)cc1OC | -4.1 | 28.4* | -3.3 | 0.1 | 1.0 | -5.0
CCOc1ccc(C(=O)C2CCN(C(=O)c3ccc([N+](=O)[O-])cc3)CC2)cc1 | 2.6 | 33.1* | 9.9 | 8.7 | 3.0 | 30.7*
CCN(CC)c1ccc(C(=O)Nn2cnc3ccccc3c2=O)cc1 | -1.0 | 0.8 | 6.1 | 7.7 | -0.7 | x
